Assay results of several laboratories.
Compare with care: the assays were run in different laboratories.
PIK3CA E542K: Phosphatidylinositol 4,5-bisphosphate 3-kinase catalytic subunit alpha isoform (PIK3CA, Homo sapiens, UniProt P42336, E542K)
PIK3CA H1047L: Phosphatidylinositol 4,5-bisphosphate 3-kinase catalytic subunit alpha isoform (PIK3CA, Homo sapiens, UniProt P42336, H1047L)
PIK3CA M1043I: Phosphatidylinositol 4,5-bisphosphate 3-kinase catalytic subunit alpha isoform (PIK3CA, Homo sapiens, UniProt P42336, M1043I)
PIK3CA H1047Y: Phosphatidylinositol 4,5-bisphosphate 3-kinase catalytic subunit alpha isoform (PIK3CA, Homo sapiens, UniProt P42336, H1047Y)
PIK3CA: Phosphatidylinositol 4,5-bisphosphate 3-kinase catalytic subunit alpha isoform (PIK3CA, Homo sapiens, UniProt P42336)
PIK3CA I800L: Phosphatidylinositol 4,5-bisphosphate 3-kinase catalytic subunit alpha isoform (PIK3CA, Homo sapiens, UniProt P42336, I800L)
PIK3CA Q546K: Phosphatidylinositol 4,5-bisphosphate 3-kinase catalytic subunit alpha isoform (PIK3CA, Homo sapiens, UniProt P42336, Q546K)
PIK3CA E545K: Phosphatidylinositol 4,5-bisphosphate 3-kinase catalytic subunit alpha isoform (PIK3CA, Homo sapiens, UniProt P42336, E545K)
PIK3CA E545A: Phosphatidylinositol 4,5-bisphosphate 3-kinase catalytic subunit alpha isoform (PIK3CA, Homo sapiens, UniProt P42336, E545A)

| SMILES | target | effect on | method | concentration | remaining binding |
| --- | --- | --- | --- | --- | --- |
| CCC(=N\O)/C(C)=C/c1ccc(F)cc1 | PIK3CA E542K | cell-free assay | competition with immobilised ligand | 1 µM | 100% |
| CN(CCCC(F)(F)F)c1nccc(-c2cnn3ncccc23)n1 | PIK3CA H1047L | binding | – | 1 µM | 100% |
| COc1cnc(Nc2cccc(S(N)(=O)=O)c2)nc1N1CCN(c2ccccc2)CC1 | PIK3CA M1043I | binding | competition with immobilised ligand | 1 µM | 79% |
| O=C(NCCCN1CCOCC1)c1ccc(Nc2ncc(Cl)c(-c3ccc(Cl)s3)n2)cc1 | PIK3CA H1047Y | binding | competition with immobilised ligand | 1 µM | 95% |
| CN1CC[C@H](c2c(O)cc(O)c3c(=O)cc(-c4ccccc4Cl)oc23)[C@H](O)C1 | PIK3CA | cell-free assay | competition with immobilised ligand | 10 µM | 97% |
| CCN1CCN(Cc2ccc(C(=O)Nc3ccc(C)c(Oc4ccc5c(c4)CC(=O)N5)c3)cc2C(F)(F)F)CC1 | Phosphatidylinositol 4,5-bisphosphate 3-kinase catalytic subunit alpha isoform (PIK3CA, Homo sapiens, UniProt P42336, C420R) | binding | competition with immobilised ligand | 1 µM | 100% |
| C[C@@H](c1ccc(-n2cnc3c(N)ncnc32)cc1)N1CCc2nn(C)c(Cc3ccccc3)c2C1=O | PIK3CA H1047Y | binding | competition with immobilised ligand | 0.1 µM | 78% |
| C[C@@H]1CN(c2cc(-c3n[nH]c4ccc(OC5(C)CC5)cc34)ncn2)C[C@H](C)O1 | PIK3CA H1047L | cell-free assay | competition with immobilised ligand | 0.1 µM | 87% |
| CN1CCN(c2ccc(Nc3nccc(-c4cccc([N+](=O)[O-])c4)n3)cc2C(F)(F)F)CC1 | PIK3CA I800L | binding | – | 10 µM | 18% |
| CN(C)c1nccc(-c2cnc3ncccn23)n1 | PIK3CA I800L | binding | – | 1 µM | 63% |
| CN([C@@H]1CCc2c(CC(=O)O)c3cc(S(C)(=O)=O)ccc3n2C1)S(=O)(=O)c1ccc(F)cc1 | PIK3CA Q546K | cell-free assay | competition with immobilised ligand | 1 µM | 100% |
| CNC(=O)[C@@H]1CC[C@@H](n2c(-c3ccc4cnccc4c3)nc3ccc(C(=O)NCc4cccc(C(N)=O)c4)cc32)C1 | PIK3CA | binding | competition with immobilised ligand | 1 µM | 100% |
| N[C@H]1CCN(c2nccc(-c3cnn4ncccc34)n2)C1 | PIK3CA H1047Y | binding | – | 1 µM | 56% |
| C=CC(=O)N1CCC(C(=O)NCC(=O)N2CCN(c3nc(-c4cnc(N)nc4C(F)F)nc(N4CCOCC4)n3)CC2)CC1 | PIK3CA | binding | competition with immobilised ligand | 1 µM | 0.4% |
| CN(C)c1ncc(F)c(-c2cnn3ncccc23)n1 | PIK3CA I800L | binding | – | 1 µM | 46% |
| Cn1nc(C(F)(F)F)cc1-c1cnc(N2CCc3cc(S(=O)(=O)Nc4c(F)cc(Cl)cc4F)cc(N4CCCC4=O)c32)nc1 | PIK3CA E545K | cell-free assay | competition with immobilised ligand | 1 µM | 82% |
| FC(F)(F)Oc1cccc(-c2cnc3ccc(-c4ccncc4)nn23)c1 | PIK3CA | cell-free assay | competition with immobilised ligand | 5 µM | 35% |
| Cc1cnc(Nc2ccc(C(=O)N3CCC(N4CCCC4)CC3)cc2)nc1-c1cc2ccccc2s1 | PIK3CA Q546K | binding | competition with immobilised ligand | 1 µM | 97% |
| COCCOc1nc(-c2ccc(Cl)nc2)nc2c1CN(C(=O)c1ncn3ccccc13)CC2 | PIK3CA E545A | cell-free assay | competition with immobilised ligand | 0.1 µM | 100% |

| SMILES | target | effect on | method | concentration | remaining binding |
| --- | --- | --- | --- | --- | --- |
| Nc1ncc2c(n1)-c1c([nH]c3ccc(C#CC4CC4)cc13)CCCC2 | PIK3CA E542K | binding | competition with immobilised ligand | 1 µM | 91% |
| O=C(c1ccc(Nc2ncc(Cl)c(-c3cc4ccccc4s3)n2)cc1)N1CCC(N2CCCC2)CC1 | PIK3CA H1047Y | binding | competition with immobilised ligand | 1 µM | 70% |
| CN(C)c1nccc(-c2cnn3ncccc23)n1 | PIK3CA E545A | binding | – | 1 µM | 100% |
| c1ccc(N2CCN(Cc3nc4ccccc4[nH]3)CC2)nc1 | PIK3CA | cell-free assay | competition with immobilised ligand | 1 µM | 100% |
| c1cncc(-c2cccc(Nc3nccc(NC4CCCCC4)n3)c2)c1 | PIK3CA | binding | competition with immobilised ligand | 10 µM | 100% |
| C[C@@H]1CCN(c2nccc(-c3cnn4ncccc34)n2)C1 | PIK3CA E542K | binding | – | 1 µM | 82% |
| O=C(NCCCN1CCOCC1)c1ccc(Nc2nccc(-c3cc4ccccc4s3)n2)cc1 | PIK3CA H1047L | binding | competition with immobilised ligand | 1 µM | 90% |
| CN1CCN(c2ccc(Nc3nccc(-c4ccccc4)n3)cc2C(F)(F)F)CC1 | PIK3CA I800L | binding | – | 10 µM | 56% |
| COc1ncc2cc3ccccc3nc2c1C#N | PIK3CA E545A | cell-free assay | competition with immobilised ligand | 5 µM | 99% |
| O=C(c1ccc(Nc2nccc(-c3cc4ccccc4s3)n2)cc1)N1CCC(N2CCCC2)CC1 | PIK3CA E545K | binding | competition with immobilised ligand | 1 µM | 82% |
| COc1cnc(Nc2cccc(S(N)(=O)=O)c2)nc1N1CCN(c2ccccc2)C(=O)C1 | PIK3CA E545A | binding | competition with immobilised ligand | 1 µM | 98% |
| CN(c1nccc(-c2cnn3ncccc23)n1)C1CC1 | PIK3CA M1043I | binding | – | 1 µM | 100% |
| CSc1cccnc1N1CCN(Cc2nc3ccccc3[nH]2)CC1 | PIK3CA H1047L | cell-free assay | competition with immobilised ligand | 1 µM | 87% |
| O=C(c1ccc(Nc2ncc(Cl)c(-c3ccc(Cl)s3)n2)cc1)N1CCC(N2CCCC2)CC1 | PIK3CA | binding | competition with immobilised ligand | 1 µM | 100% |
| O=C(Nc1c[nH]nc1C(=O)NC1CCNCC1)c1cc(F)cc(F)c1 | PIK3CA | binding | competition with immobilised ligand | 1 µM | 100% |
| COc1ccnn2ncc(-c3ccnc(N(C)C)n3)c12 | PIK3CA E542K | binding | – | 1 µM | 95% |
| Cn1nc(C(=O)NCc2ccc(C(=O)O)cc2)cc1-c1ccc2[nH]ccc2c1 | PIK3CA Q546K | cell-free assay | competition with immobilised ligand | 0.1 µM | 76% |
| O=C(NCC1CCOCC1)c1n[nH]cc1NC(=O)c1c(F)cccc1F | PIK3CA E545K | binding | competition with immobilised ligand | 1 µM | 75% |
